ChEMBL document CHEMBL4184291, “Discovery of N-arylpyrroles as agonists of GPR120 for the treatment of type II diabetes” (Bioorg Med Chem Lett, 2018)

Key:
[1] = Half life in mouse liver microsomes; format: ADME, microsome
Cavia porcellus = experiment: Cardiotoxicity in guinea pig assessed as effect on QT interval at 22.4 mg/kg; format: toxicity, organism-based; details: in vivo
[2] = Half life in dog at 5 mg/kg, po by LC-MS/MS analysis; format: ADME, organism-based, Canis lupus familiaris; details: in vivo
[3] = Cmax in dog at 5 mg/kg, po by LC-MS/MS analysis; format: ADME, organism-based, Canis lupus familiaris; design: dose 5 mg/kg, route oral; details: in vivo
[4] = AUClast in rat at 10 mg/kg, po by LC-MS/MS analysis; format: ADME, organism-based; design: dose 10 mg/kg, time 0 - last, route oral; details: in vivo
[5] = Cmax in rat at 10 mg/kg, po by LC-MS/MS analysis; format: ADME, organism-based; design: dose 10 mg/kg, route oral; details: in vivo
Rattus norvegicus = species: Rattus norvegicus; experiment: Displacement of [35S]TBPS from rat GABA-gated chloride channel at 10 uM after 120 mins by scintillation counting method
Mus musculus [6] = experiment: Antiobesity activity in diet-induced obesity C57Bl6/J mouse model assessed as change in plasma insulin level at 30 mg/kg qd for 15 days measured on day 15 post 6 hrs fasting; format: functional
[7] = Half life in rat at 10 mg/kg, po by LC-MS/MS analysis; format: ADME, organism-based; details: in vivo
[8] = Half life in rat liver microsomes; format: ADME, microsome
[9] = Protein binding in mouse plasma; format: ADME, cell-free; details: read-out: PPB (converted)
Mus musculus [10] = experiment: Antiobesity activity in diet-induced obesity C57Bl6/J mouse model assessed as change in plasma glucose level at 10 mg/kg bid for 15 days measured on day 15 post 6 hrs fasting; format: functional
Cytochrome P450 2C9 = Cytochrome P450 2C9 (Homo sapiens, UniProt P11712); experiment: Inhibition of CYP2C9 (unknown origin); format: ADME
Homo sapiens = species: Homo sapiens; experiment: Selectivity ratio of EC50 for human GPR40 to EC50 for recombinant human GPR120 expressed in HEK293 cells; format: cell-based
[11] = Oral bioavailability in dog at 5 mg/kg by LC-MS/MS analysis; format: ADME, organism-based, Canis lupus familiaris; details: in vivo
Mus musculus [12] = experiment: Antidiabetic activity in po dosed diet-induced obese C57Bl/6 mouse model assessed as decrease in plasma glucose AUC administered 30 mins prior to glucose challenge measured up to 90 mins post dose by OGTT; format: functional, organism-based
Summary of the method: (§1)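 Diet-induced obese mice dosed orally at 0.1–3.0 mg/kg 30 min before an oral glucose load (time 0). Glucose followed from 30 min pre-glucose to 90 min post-glucose. Saxagliptin 1 mg/kg was the positive control.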

[13] = AUClast in mouse at 14.6 mg/kg, po by LC-MS/MS analysis; format: ADME, organism-based; design: dose 14.6 mg/kg, route oral, time 0 - last; details: in vivo
Cytochrome P450 1A2 = biological target: T1, Cytochrome P450 1A2 (Homo sapiens, UniProt P05177); experiment: Inhibition of CYP1A2 (unknown origin); format: ADME
T1 sequence (P05177 whole entry): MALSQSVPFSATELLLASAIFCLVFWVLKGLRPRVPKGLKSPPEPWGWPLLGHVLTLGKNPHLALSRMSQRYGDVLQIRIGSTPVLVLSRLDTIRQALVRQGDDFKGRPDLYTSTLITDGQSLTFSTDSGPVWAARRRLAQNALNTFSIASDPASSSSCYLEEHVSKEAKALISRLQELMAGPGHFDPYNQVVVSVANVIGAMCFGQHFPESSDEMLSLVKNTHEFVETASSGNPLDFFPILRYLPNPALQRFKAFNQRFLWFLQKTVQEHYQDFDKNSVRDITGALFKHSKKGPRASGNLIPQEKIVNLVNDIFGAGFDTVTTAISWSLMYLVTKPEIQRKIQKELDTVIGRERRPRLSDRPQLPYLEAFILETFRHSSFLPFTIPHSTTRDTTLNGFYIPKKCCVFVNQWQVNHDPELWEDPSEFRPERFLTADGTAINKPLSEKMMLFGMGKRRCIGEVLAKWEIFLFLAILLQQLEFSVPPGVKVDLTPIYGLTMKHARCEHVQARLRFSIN

[14] = Clearance in rat at 2 mg/kg, iv by LC-MS/MS analysis; format: ADME, organism-based; details: in vivo
[15] = Oral bioavailability in rat at 10 mg/kg by LC-MS/MS analysis; format: ADME, organism-based; details: in vivo
Mus musculus [16] = experiment: Oral bioavailability in mouse at 14.6 mg/kg by LC-MS/MS analysis; format: ADME, organism-based; details: in vivo
Mus musculus [17] = experiment: Antiobesity activity in diet-induced obesity C57Bl6/J mouse model assessed as final glucose level in plasma at 10 mg/kg qd for 15 days measured on day 15 post 6 hrs fasting (reference value: 184 +/- 30 mg/dL); format: functional
Mus musculus [18] = species: Mus musculus; experiment: Selectivity ratio of EC50 for mouse GPR40 to EC50 for recombinant mouse GPR120 expressed in HEK293 cells; format: cell-based
[19] = biological target: T2, Free fatty acid receptor 4 (Mus musculus, UniProt Q7TMA4); experiment: Agonist activity at recombinant mouse GPR120 expressed in HEK293 cells; format: functional, cell-based
T2 sequence (Q7TMA4 whole entry): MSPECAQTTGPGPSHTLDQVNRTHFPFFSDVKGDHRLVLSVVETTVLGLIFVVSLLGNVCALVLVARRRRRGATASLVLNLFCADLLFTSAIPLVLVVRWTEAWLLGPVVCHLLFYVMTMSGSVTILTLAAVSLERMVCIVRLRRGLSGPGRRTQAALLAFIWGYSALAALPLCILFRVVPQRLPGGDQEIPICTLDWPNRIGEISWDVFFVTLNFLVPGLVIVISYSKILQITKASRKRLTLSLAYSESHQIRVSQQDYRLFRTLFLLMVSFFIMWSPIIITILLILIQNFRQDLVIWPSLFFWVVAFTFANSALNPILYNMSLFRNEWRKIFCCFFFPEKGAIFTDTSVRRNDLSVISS

Mus musculus [20] = experiment: Antidiabetic activity in diet-induced obese C57Bl/6 mouse model assessed as plasma glucose AUC at 10 mg/kg administered 30 mins prior to glucose challenge measured up to 90 mins post dose by ipGTT (reference value: 10113 mg/dL.min); format: functional, organism-based; design: time < 1.5 hr, dose 10 mg/kg
Summary of the method: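 Intraperitoneal glucose tolerance test with 10 mg/kg dosing, run in GPR120 knockout mice and in wild-type mice.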

Mus musculus [21] = experiment: Antiobesity activity in diet-induced obesity C57Bl6/J mouse model assessed as change in plasma insulin level at 10 mg/kg qd for 15 days measured on day 15 post 6 hrs fasting; format: functional
[22] = biological target: Free fatty acid receptor 1 (Homo sapiens, UniProt O14842); experiment: Agonist activity at human GPR40; format: functional
Mus musculus [23] = experiment: Antiobesity activity in diet-induced obesity C57Bl6/J mouse model assessed as final insulin level in plasma at 10 mg/kg qd for 15 days measured on day 15 post 6 hrs fasting (reference value: 7304 +/- 2967 pg/ml); format: functional
Mus musculus [24] = experiment: Antidiabetic activity in diet-induced obese C57Bl/6 mouse model assessed as change in plasma glucose AUC at 0.1 mg/kg, po administered 30 mins prior to glucose challenge measured up to 90 mins post dose by OGTT; format: functional; summary of the method: as §1
[25] = Half life in rat at 2 mg/kg, iv by LC-MS/MS analysis; format: ADME, organism-based; details: in vivo
[26] = Half life in human liver microsomes; format: ADME, microsome
Mus musculus [27] = experiment: Antidiabetic activity in diet-induced obese C57Bl/6 mouse model assessed as change in plasma glucose AUC at 0.3 mg/kg, po administered 30 mins prior to glucose challenge measured up to 90 mins post dose by OGTT; format: functional; summary of the method: as §1
[28] = Cmax in mouse at 14.6 mg/kg, po by LC-MS/MS analysis; format: ADME, organism-based; design: dose 14.6 mg/kg, route oral; details: in vivo

Sequence of Free fatty acid receptor 1 (O14842 whole entry): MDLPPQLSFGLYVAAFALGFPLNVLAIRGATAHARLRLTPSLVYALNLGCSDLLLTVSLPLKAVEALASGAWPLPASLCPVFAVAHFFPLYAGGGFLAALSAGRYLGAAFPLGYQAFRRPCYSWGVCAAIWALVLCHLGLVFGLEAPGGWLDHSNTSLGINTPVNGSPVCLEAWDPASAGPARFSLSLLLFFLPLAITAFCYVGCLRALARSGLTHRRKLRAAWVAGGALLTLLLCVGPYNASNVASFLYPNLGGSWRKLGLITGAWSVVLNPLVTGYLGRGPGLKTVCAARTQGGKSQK
Sequence of Cytochrome P450 2C9 (P11712 whole entry): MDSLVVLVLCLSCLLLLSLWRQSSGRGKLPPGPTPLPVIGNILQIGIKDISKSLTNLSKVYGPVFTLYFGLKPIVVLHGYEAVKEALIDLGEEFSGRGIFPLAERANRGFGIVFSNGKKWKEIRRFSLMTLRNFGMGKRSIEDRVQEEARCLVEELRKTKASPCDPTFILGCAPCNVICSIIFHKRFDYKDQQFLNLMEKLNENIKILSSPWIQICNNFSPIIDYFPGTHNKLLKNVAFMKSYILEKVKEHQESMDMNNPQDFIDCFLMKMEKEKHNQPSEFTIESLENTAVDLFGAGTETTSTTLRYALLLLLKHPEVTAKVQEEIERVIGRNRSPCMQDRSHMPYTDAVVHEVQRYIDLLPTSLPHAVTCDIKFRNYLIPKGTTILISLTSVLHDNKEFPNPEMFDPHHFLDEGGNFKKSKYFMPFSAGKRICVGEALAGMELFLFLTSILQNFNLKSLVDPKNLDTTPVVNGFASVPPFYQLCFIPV

With `O=C(O)CCc1cc(F)c(OCc2c(C(F)(F)F)ccn2-c2ccc(Cl)cc2)c(F)c1` the half-life [1] was 2.58 h, the Activity (Cavia porcellus) was “Non-Toxic” and the half-life [2] was 4.37 h. It also gave a Cmax [3] of 8920 ng/mL, an AUC(0-t) [4] of 60900 ng·h/mL and a Cmax [5] of 11600 ng/mL. For the same molecule, the inhibition (Rattus norvegicus) was 66%, the Activity (Mus musculus [6]) was -3450 pg/mL and the half-life [7] was 2.87 h. For the same molecule, the half-life [8] was 2.2 h, the fraction unbound [9] was 0.0037 and the Activity (Mus musculus [10]) was -16.4 mg/dL. The INH (Cytochrome P450 2C9) was 7 µM, the Ratio EC50 (Homo sapiens) was 42 and the bioavailability [11] was 145%. The Activity (Mus musculus [12]) was “Dose-dependent effect”, the AUC(0-t) [13] was 81700 ng·h/mL and the INH (Cytochrome P450 1A2) was > 10 µM. The clearance [14] was 3.2 mL/min/kg, the bioavailability [15] was 116% and the F (Mus musculus [16]) was 166%. The Activity (Mus musculus [17]) was 163 mg/dL, the Ratio EC50 (Mus musculus [18]) was 18 and the EC50 [19] was 0.193 µM. For the same molecule, the AUC (Mus musculus [20]) was 4920 mg/dL·min, the Activity (Mus musculus [21]) was 457 pg/mL and the EC50 [22] was 3.34 µM. The Activity (Mus musculus [23]) was 7756 pg/mL, the Activity (Mus musculus [24]) was 8% and the half-life [25] was 1.64 h. For the same molecule, the half-life [26] was 0.85 h, the Activity (Mus musculus [27]) was -9% and the Cmax [28] was 18700 ng/mL.
